In brackets after ≈: the same amount, converted by molar mass.
Key:
[1] = Intrinsic clearance in human liver microsomes at 0.5 uM in presence of NADPH incubated upto 30 mins by UPLC-MS/MS analysis; format: ADME, Microsome; details: 0.5 h
Outline: (§1)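 Compound at 0.5 μM incubated with female CD1 mouse, male Sprague-Dawley rat or pooled human liver microsomes (0.5 mg/mL, 50 mM potassium phosphate, pH 7.4). Reaction started with excess NADPH. Samples taken at 0-30 min, quenched in acetonitrile, analysed by UPLC-MS/MS. Verapamil used as control, single time course.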

[2] = Half-life in NMRI mouse at 3 mg/kg, iv administered as bolus dose by UPLC-MS/MS analysis; format: ADME, organism-based; details: in vivo
Outline: (§2)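 Intravenous bolus solution, 3 mg free base/kg (5 mL/kg; 10% DMSO, 90% saline), given to female NMRI mice (n=3). Compound level in blood determined by UPLC-MS/MS. PK parameters derived from the blood concentration-time curve.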

[3] = Tmax in NMRI mouse at 10 mg/kg, po administered as gavage by UPLC-MS/MS analysis; format: ADME, organism-based; details: in vivo
Outline: (§3)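 Female NMRI mice (n=3) dosed by oral gavage as a solution at 10 mg free base/kg (10 mL/kg; vehicle 5 or 10% DMSO, 40% PEG400). Blood levels measured by UPLC-MS/MS. Parameters derived from the blood concentration-time curve.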

[4] = test system: Plasmodium falciparum; assay: Antiplasmodial activity against drug resistant Plasmodium falciparum D6 by [3H]hypoxanthine incorporation assay; format: functional, organism-based
Outline: (§4)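 Strains (K1, W2, 7G8, TM90C2A, D6, V1/S resistant; NF54 sensitive) cultured by the Trager and Jensen method; EC50 determined in vitro from [3H]hypoxanthine incorporation.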

[5] = test system: Plasmodium berghei; assay: Antiplasmodial activity against Plasmodium berghei ANKA infected in NMRI mouse assessed as survival days at 30 mg/kg, po QD for 4 days; format: functional; details: time 4 day
[6] = molecular target: Voltage-gated inwardly rectifying potassium channel KCNH2 (Homo sapiens, UniProt Q12809); assay: Inhibition of human ERG by IonWorks patch-clamp electrophysiology method
Sequence of Voltage-gated inwardly rectifying potassium channel KCNH2 (Q12809 whole entry): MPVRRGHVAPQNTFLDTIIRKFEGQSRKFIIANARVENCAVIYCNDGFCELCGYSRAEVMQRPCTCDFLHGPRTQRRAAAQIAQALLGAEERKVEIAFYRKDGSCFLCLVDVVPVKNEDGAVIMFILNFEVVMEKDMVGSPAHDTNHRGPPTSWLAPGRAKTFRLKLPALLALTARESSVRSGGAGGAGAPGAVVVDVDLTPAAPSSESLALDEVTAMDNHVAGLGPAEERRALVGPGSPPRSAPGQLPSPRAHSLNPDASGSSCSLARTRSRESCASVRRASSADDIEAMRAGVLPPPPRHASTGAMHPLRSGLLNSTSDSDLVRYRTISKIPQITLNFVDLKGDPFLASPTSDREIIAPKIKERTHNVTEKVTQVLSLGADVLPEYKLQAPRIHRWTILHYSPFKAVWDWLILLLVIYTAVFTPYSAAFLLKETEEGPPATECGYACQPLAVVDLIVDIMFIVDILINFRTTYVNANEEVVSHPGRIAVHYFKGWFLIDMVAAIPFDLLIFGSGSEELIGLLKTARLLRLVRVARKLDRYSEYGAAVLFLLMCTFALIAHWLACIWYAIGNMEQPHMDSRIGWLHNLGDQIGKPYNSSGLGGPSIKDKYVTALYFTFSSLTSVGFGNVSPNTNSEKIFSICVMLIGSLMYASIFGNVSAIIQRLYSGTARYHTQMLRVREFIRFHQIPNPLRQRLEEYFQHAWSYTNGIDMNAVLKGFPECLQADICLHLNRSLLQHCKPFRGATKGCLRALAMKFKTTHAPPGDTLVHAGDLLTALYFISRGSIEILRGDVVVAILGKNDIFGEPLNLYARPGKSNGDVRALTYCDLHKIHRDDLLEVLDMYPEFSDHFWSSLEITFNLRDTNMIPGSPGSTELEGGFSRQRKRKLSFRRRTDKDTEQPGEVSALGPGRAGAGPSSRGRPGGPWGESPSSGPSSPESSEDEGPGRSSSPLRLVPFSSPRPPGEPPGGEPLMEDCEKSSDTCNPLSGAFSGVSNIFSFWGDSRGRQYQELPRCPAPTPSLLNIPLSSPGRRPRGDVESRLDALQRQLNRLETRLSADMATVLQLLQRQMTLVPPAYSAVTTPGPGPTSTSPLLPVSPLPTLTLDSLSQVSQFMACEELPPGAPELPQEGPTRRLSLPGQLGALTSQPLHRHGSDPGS
Outline: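 hERG K⁺ channel inhibition measured by IonWorks patch-clamp electrophysiology. Eight-point concentration-response curves made from 3-fold serial dilutions down from the maximum final assay concentration. Each curve generated on 2 occasions.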

[7] = Protein binding in CD1 mouse plasma measured after 5 hr by UPLC-MS/MS analysis based equilibrium dialysis method; format: ADME, cell-free; details: mouse, 5 h
Outline: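 Equilibrium dialysis of female CD1 mouse plasma spiked at 10 μg/mL (12-14 kDa membrane) against isotonic buffer for 5 h at ~37°C with shaking. Unbound fraction taken as the buffer/plasma peak-area ratio by UPLC-MS/MS. n=6 replicates, run in triplicate.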

[8] = test system: Plasmodium berghei; assay: Antiplasmodial activity against GFP-transfected Plasmodium berghei ANKA infected in NMRI mouse assessed as reduction in parasitemia by measuring effective dose administered once daily oral dose for 4 days; format: functional; details: 96 h, time 4 day
Outline: (§5)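 Female NMRI mice (n=3 per group, randomized, not blinded) infected with GFP-transfected P. berghei ANKA. Oral dosing once daily for 4 days in 10% DMSO/40% PEG400/50% water or HPMC suspension vehicle. Parasitaemia measured by flow cytometry on blood collected 96 h after infection. Mice watched for toxicity over 4 h post-dose each day.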

[9] = Intrinsic clearance in Sprague-Dawley rat liver microsomes at 0.5 uM in presence of NADPH incubated upto 30 mins by UPLC-MS/MS analysis; format: ADME, Microsome; details: 0.5 h; outline: as §1
[10] = test system: Plasmodium berghei; assay: Antiplasmodial activity against Plasmodium berghei ANKA infected in NMRI mouse assessed as reduction in parasitemia at 1 mg/kg, po QD for 4 days; format: functional; parameters: scale not given: the % may be the effect or the level left; details: time 4 day; outline: as §5
[11] = test system: MRC5; assay: Antiproliferative activity against human MRC5 cells assessed as reduction in cell viability after 68 hrs by resazurin dye based fluorescence assay; details: MRC5, 68 h
Outline: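 MRC-5 fibroblasts plated overnight as monolayers, exposed to compound pre-diluted in MEM for 68 h. Resazurin then added (final 50 μM) for 3 h, fluorescence read at ex 528/em 590 nm. Signal converted to % inhibition against high- and no-inhibition controls. Plates accepted at Z' > 0.5.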

[12] = Clearance in NMRI mouse blood at 3 mg/kg, iv administered as bolus dose by UPLC-MS/MS analysis; format: ADME, organism-based; outline: as §2
[13] = AUC in NMRI mouse at 10 mg/kg, po administered as gavage by UPLC-MS/MS analysis; format: ADME, organism-based; parameters: dose 10 mg/kg; details: in vivo; outline: as §3
[14] = test system: Plasmodium berghei; assay: Antiplasmodial activity against Plasmodium berghei ANKA infected in NMRI mouse assessed as reduction in parasitemia at 30 mg/kg, po QD for 4 days; format: functional; parameters: scale not given: the % may be the effect or the level left; details: time 4 day; outline: as §5
[15] = Intrinsic clearance in CD1 mouse liver microsomes at 0.5 uM in presence of NADPH incubated upto 30 mins by UPLC-MS/MS analysis; format: ADME, Microsome; details: 0.5 h; outline: as §1
[16] = Hepatic extraction in rat during hepatic portal vein study; format: ADME; details: read-out: ERH
[17] = test system: Plasmodium berghei; assay: Antiplasmodial activity against Plasmodium berghei ANKA infected in NMRI mouse assessed as survival days at 1 mg/kg, po QD for 4 days; format: functional; details: time 4 day
[18] = test system: Plasmodium berghei; assay: Antiplasmodial activity against Plasmodium berghei ANKA infected in NMRI mouse assessed as survival days at 3 mg/kg, po QD for 4 days; format: functional; details: time 4 day
[19] = test system: Plasmodium berghei; assay: Antiplasmodial activity against Plasmodium berghei ANKA infected in NMRI mouse assessed as survival days at 10 mg/kg, po QD for 4 days; format: functional; details: time 4 day
[20] = test system: Plasmodium falciparum; assay: Antiplasmodial activity against drug resistant Plasmodium falciparum W2 by [3H]hypoxanthine incorporation assay; format: functional, organism-based; outline: as §4
[21] = test system: Plasmodium falciparum; assay: Antiplasmodial activity against drug resistant Plasmodium falciparum TM90C2A by [3H]hypoxanthine incorporation assay; format: functional, organism-based; outline: as §4
[22] = test system: Plasmodium falciparum; assay: Antiplasmodial activity against drug resistant Plasmodium falciparum 7G8 by [3H]hypoxanthine incorporation assay; format: functional, organism-based; outline: as §4
[23] = test system: Plasmodium falciparum; assay: Antiplasmodial activity against drug resistant Plasmodium falciparum V1/S by [3H]hypoxanthine incorporation assay; format: functional, organism-based; outline: as §4
[24] = test system: Plasmodium berghei; assay: Antiplasmodial activity against Plasmodium berghei infected in NMRI mouse assessed as reduction in parasitemia at 3 mg/kg, po QD for 4 days; format: functional; parameters: scale not given: the % may be the effect or the level left; details: time 4 day; outline: as §5
[25] = Cmax in NMRI mouse at 10 mg/kg, po administered as gavage by UPLC-MS/MS analysis; format: ADME, organism-based; parameters: route oral, dose 10 mg/kg; details: in vivo; outline: as §3
[26] = test system: Plasmodium yoelii; assay: Antiplasmodial activity against Plasmodium yoelli liver stage forms; format: functional, organism-based
[27] = Oral bioavailability in NMRI mouse at 10 mg/kg administered via gavage by UPLC-MS/MS analysis; format: ADME, organism-based; details: in vivo; outline: as §3
[28] = Kinetic aqueous solubility of the compound by laser nephelometry; format: physicochemical; details: read-out: Kinetic_solubility
Outline: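 Kinetic solubility measured by laser nephelometry. DMSO serial dilutions diluted into water to give final 100–5 μg/mL at 1.0% DMSO. Read immediately, in triplicate aliquots.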

[29] = Intrinsic clearance in rat hepatocytes; format: ADME, cell-based, Hepatocyte
[30] = test system: Plasmodium berghei; assay: Antiplasmodial activity against Plasmodium berghei ookinete form assessed as growth inhibition incubated for 22 hrs by GFP-based fluorescence microscopic analysis; format: functional, organism-based
[31] = test system: Plasmodium berghei; assay: Antiplasmodial activity against Plasmodium berghei ANKA infected in NMRI mouse assessed as reduction in parasitemia at 10 mg/kg, po QD for 4 days; format: functional; parameters: scale not given: the % may be the effect or the level left; details: time 4 day; outline: as §5
[32] = test system: Plasmodium falciparum; assay: Antiplasmodial activity against drug resistant Plasmodium falciparum […] [3H]hypoxanthine incorporation assay; format: functional, organism-based; outline: as §4
[33] = test system: Plasmodium falciparum; assay: Antiplasmodial activity against drug resistant Plasmodium falciparum K1 by [3H]hypoxanthine incorporation assay; format: functional, organism-based; outline: as §4
[34] = test system: Plasmodium falciparum; assay: Antiplasmodial activity against late stage (IV/V) Plasmodium falciparum NF54 gametocytes transfected with GFP-LUC assessed as growth inhibition incubated for 72 hrs by mitotracker Red-CMXROS dye based fluorescence microscopic analysis; format: functional, organism-based; details: NF54, 72 h
Outline: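 NF54 pfs16-LUC-GFP stage IV–V gametocytes (10% parasitaemia, 0.1% haematocrit) exposed to compound in 0.4% DMSO, three concentrations per log, for 72 h at 37°C under 5% CO2/5% O2/90% N2. MitoTracker Red CM-H2Xros then added for 16 h and viable gametocytes counted by imaging.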

[35] = Permeability of the compound at 10 uM incubated for 5 hrs by UPLC-MS/MS analysis based PAMPA method; format: ADME; details: read-out: permeability
Outline: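 PAMPA run on a lipid-oil-lipid tri-layer filter at pH 7.4. Compound at 10 μM in PBS (DMSO ≤5%) in donor wells, PBS in acceptor wells, kept 5 h at room temperature. Both compartments quantified by UPLC-MS/MS. Data accepted only when recovery exceeded 70%.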

[36] = Volume of distribution at steady state in NMRI mouse at 3 mg/kg, iv administered as bolus dose by UPLC-MS/MS analysis; format: ADME, organism-based; details: in vivo, read-out: Vdss; outline: as §2
[37] = test system: Plasmodium falciparum; assay: Antiplasmodial activity against chloroquine-sensitive Plasmodium falciparum 3D7 infected in human red blood cells assessed as growth inhibition by SYBR Green fluorescence assay; format: functional, organism-based, RBC; details: 3D7, Erythrocyte
Outline: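 P. falciparum 3D7 grown in 5% human red cells in RPMI 1640 (pH 7.3) with 0.5% Albumax II, hypoxanthine and gentamicin at 37°C under 1% O₂/3% CO₂. Growth measured by SYBR green fluorescence (ex 485/em 528 nm), with mefloquine as assay control. EC50 calculated.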

[38] = test system: HepG2; assay: Antiproliferative activity against human HepG2 cells assessed as reduction in cell viability; format: cell-based

## O=C(NCCN1CCCC1)c1cc(NCCC2CCOCC2)nc2ccc(Cl)cc12
[1]
  CLH: 1 mL/min/g
[2]
  half-life: 174 min
[3]
  Tmax: 30 min
[4]
  EC50: 0.7 nM
[5]
  Survival: 10 days
[6]
  IC50: > 11 µM
[7]
  PPB: 77%
[8]
  ED90: 1 mg/kg
[9]
  CLH: 0.8 mL/min/g
[10]
  Activity: 90%
[11]
  EC50: 31 µM
[12]
  clearance: 34 mL/min/kg
[13]
  AUC: 1210 ng·h/mL
[14]
  Activity: 99.9%
[15]
  CLH: 2 mL/min/g
[16]
  hepatic extraction ratio: 0.76
[17]
  Survival: 7 days
[18]
  Survival: 6 days
[19]
  Survival: 8 days
[20]
  EC50: 0.6 nM
[21]
  EC50: 0.5 nM
[22]
  EC50: 0.7 nM
[23]
  EC50: 0.9 nM
[24]
  Activity: 98%
[25]
  Cmax: 193 ng/mL
[26]
  EC50: 1 nM
[27]
  bioavailability: 23%
[28]
  solubility kinetic: 230 µM (≈ 99.1 µg/mL)
[29]
  CLH: 3 mL/min/g
[30]
  EC50: 14 nM
[31]
  Activity: 99.9%
[32]
  EC50: 0.5 nM
[33]
  EC50: 0.8 nM
[34]
  EC50: 39 nM
[35]
  Papp at 5 h, 10 µM: 4.8 ×10⁻⁶ cm/s
[36]
  Vd: 7.4 L/kg
[37]
  EC50: 6 nM

## O=C(NCCN1CCC1)c1cc(-c2ccc(CN3CCOCC3)cc2)nc2ccc(F)cc12
[38]
  EC50: 41 µM
[15]
  CLH: 0.5 mL/min/g
[18]
  Survival: 9.3 days
[19]
  Survival: 20.3 days
[24]
  Activity: 99.2%
[28]
  solubility kinetic: 71 µM (≈ 31.8 µg/mL)
[31]
  Activity: 99.1%
[35]
  Papp at 5 h, 10 µM: 7.5 ×10⁻⁶ cm/s
[37]
  EC50: 4 nM

From ChEMBL document CHEMBL4680079, “Discovery of a Quinoline-4-carboxamide Derivative with a Novel Mechanism of Action, Multistage Antimalarial Activity, and Potent in Vivo Efficacy” (J Med Chem, 2016)
